In ChEMBL document CHEMBL4346672, “Antimicrobial and KPC/AmpC inhibitory activity of functionalized benzosiloxaboroles” (Eur J Med Chem, 2019):
In brackets after ≈: the same amount, converted by molar mass. Activity calls are given as the source filed them. No cut-off for these calls is given here.

Key:
Burkholderia cepacia [1] = assay: Antibacterial activity against Burkholderia cepacia ATCC 25416 measured after 18 hrs by CLSI broth dilution method; assay type: functional; settings: ATCC 25416, 18 h
Method in brief: (§1)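 Broth MIC in Mueller-Hinton II broth following CLSI, compounds dissolved in DMSO. Strains subcultured twice on tryptic soy agar before testing. Growth read after 35 °C, 18 h.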

Staphylococcus aureus [2] = assay: Antibacterial activity against Staphylococcus aureus ATCC 6538P measured after 18 hrs by CLSI broth dilution method; assay type: functional; method in brief: as §1
Enterococcus faecium [3] = assay: Antibacterial activity against Enterococcus faecium ATCC 6057 assessed as diameter of zone inhibition measured after 18 hrs by CLSI disc diffusion method; assay type: functional
Method in brief: (§2)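 Disc diffusion on Mueller-Hinton II agar. Compounds dissolved in DMSO. Strains stored at -80 °C and subcultured twice on tryptic soy agar before testing. Inhibition zones read after 35 °C, 18 h.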

Proteus mirabilis = assay: Antibacterial activity against Proteus mirabilis ATCC 12453 assessed as fold reduction of MIC in presence of efflux pump inhibitor PAbetaN incubated for 18 hrs by broth microdilution method; assay type: functional
Method in brief: (§3)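 MICs determined with and without PAβN at 50 mg/L in Mueller-Hinton broth containing 1 mM MgSO₄. 2-fold serial dilutions per CLSI. Fold change taken from the paired MICs after 35 °C, 18 h.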

Klebsiella pneumoniae [4] = assay: Antibacterial activity against Klebsiella pneumoniae ATCC 13883 assessed as fold reduction of MIC in presence of efflux pump inhibitor PAbetaN incubated for 18 hrs by broth microdilution method; assay type: functional; method in brief: as §3
Burkholderia cepacia [5] = assay: Antibacterial activity against Burkholderia cepacia ATCC 25416 assessed as diameter of zone inhibition measured after 18 hrs by CLSI disc diffusion method; assay type: functional; method in brief: as §2
Staphylococcus aureus [6] = assay: Antibacterial activity against Staphylococcus aureus ATCC 6538P assessed as diameter of zone inhibition measured after 18 hrs by CLSI disc diffusion method; assay type: functional; method in brief: as §2
Enterococcus faecalis = assay: Antibacterial activity against Enterococcus faecalis ATCC 29212 assessed as diameter of zone inhibition measured after 18 hrs by CLSI disc diffusion method; assay type: functional; method in brief: as §2
Enterobacter cloacae = assay: Antibacterial activity against Enterobacter cloacae DSM 6234 assessed as diameter of zone inhibition measured after 18 hrs by CLSI disc diffusion method; assay type: functional; method in brief: as §2
[7] = system: Stenotrophomonas maltophilia; assay: Antibacterial activity against Stenotrophomonas maltophilia ATCC 13637 measured after 18 hrs by CLSI broth dilution method; assay type: functional; settings: ATCC 13637, 18 h; method in brief: as §1
Candida albicans [8] = assay: Antifungal activity against Candida albicans ATCC 90028 assessed as diameter of zone inhibition incubated for 24 hrs by CLSI disc diffusion method; assay type: functional
Method in brief: (§4)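 Yeast disc diffusion on Mueller-Hinton agar supplemented with 2% glucose and 0.5 mg/L methylene blue. Compounds in DMSO. Yeasts subcultured on Sabouraud dextrose agar before testing. Zones read after 35 °C, 24 h.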

[9] = system: Staphylococcus epidermidis; assay: Antibacterial activity against Staphylococcus epidermidis ATCC 12228 assessed as diameter of zone inhibition measured after 18 hrs by CLSI disc diffusion method; assay type: functional; method in brief: as §2
Saccharomyces cerevisiae = assay: Antifungal activity against Saccharomyces cerevisiae ATCC 9763 diameter of zone inhibition incubated for 24 hrs by CLSI disc diffusion method; assay type: functional
Method in brief: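 Disc-diffusion run on Mueller-Hinton II agar with 2% glucose and 0.5 mg/L methylene blue, using compounds in DMSO. Yeast was precultured on Sabouraud dextrose agar (24–48 h, 30 °C). Zones read after 24 h at 35 °C.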

Escherichia coli [10] = assay: Antibacterial activity against Escherichia coli ATCC 25922 assessed as fold reduction of MIC in presence of efflux pump inhibitor PAbetaN incubated for 18 hrs by CLSI broth microdilution method; assay type: functional; method in brief: as §3
[11] = system: Meyerozyma guilliermondii; assay: Antifungal activity against Candida guilliermondii IBA 155 assessed as diameter of zone inhibition incubated for 24 hrs by CLSI disc diffusion method; assay type: functional; method in brief: as §4
Candida tropicalis = assay: Antifungal activity against Candida tropicalis IBA 171 assessed as diameter of zone inhibition incubated for 24 hrs by CLSI disc diffusion method; assay type: functional; method in brief: as §4
Enterococcus faecium [12] = assay: Antibacterial activity against Enterococcus faecium ATCC 6057 measured after 18 hrs by CLSI broth dilution method; assay type: functional; settings: ATCC 6057, 18 h; method in brief: as §1
Escherichia coli [13] = assay: Antibacterial activity against Escherichia coli ATCC 25922 measured after 18 hrs by CLSI broth dilution method; assay type: functional; settings: ATCC 25922, 18 h; method in brief: as §1
Pseudomonas aeruginosa [14] = assay: Antibacterial activity against Pseudomonas aeruginosa ATCC 27853 assessed as fold reduction of MIC in presence of efflux pump inhibitor PAbetaN incubated for 18 hrs microdilution method; assay type: functional; method in brief: as §3
Klebsiella pneumoniae [15] = settings: ATCC 13883
Acinetobacter baumannii [16] = assay: Antibacterial activity against Acinetobacter baumannii ATCC 19606 assessed as fold reduction of MIC in presence of efflux pump inhibitor PAbetaN incubated for 18 hrs by broth microdilution method; assay type: functional; method in brief: as §3
Pseudomonas aeruginosa [17] = assay: Antibacterial activity against Pseudomonas aeruginosa ATCC 27853 measured after 18 hrs by CLSI broth dilution method; assay type: functional; settings: ATCC 27853, 18 h; method in brief: as §1
[18] = system: Bordetella bronchiseptica; assay: Antibacterial activity against Bordetella bronchiseptica ATCC 4617 measured after 18 hrs by CLSI broth dilution method; assay type: functional; settings: ATCC 4617, 18 h; method in brief: as §1
Escherichia coli [19] = assay: Antibacterial activity against Escherichia coli ATCC 25922 assessed as diameter of zone inhibition measured after 18 hrs by CLSI disc diffusion method; assay type: functional; method in brief: as §2
Acinetobacter baumannii [20] = assay: Antibacterial activity against Acinetobacter baumannii ATCC 19606 assessed as diameter of zone inhibition measured after 18 hrs by CLSI disc diffusion method; assay type: functional; method in brief: as §2
Serratia marcescens = assay: Antibacterial activity against Serratia marcescens ATCC 13880 assessed as fold reduction of MIC in presence of efflux pump inhibitor PAbetaN incubated for 18 hrs by broth microdilution method; assay type: functional; method in brief: as §3
[21] = system: Bordetella bronchiseptica; assay: Antibacterial activity against Bordetella bronchiseptica ATCC 4617 assessed as diameter of zone inhibition measured after 18 hrs by CLSI disc diffusion method; assay type: functional; method in brief: as §2
Candida parapsilosis = assay: Antifungal activity against Candida parapsilosis ATCC 22019 assessed as diameter of zone inhibition incubated for 24 hrs by CLSI disc diffusion method; assay type: functional; method in brief: as §4
Candida albicans [22] = assay: Antifungal activity against Candida albicans ATCC 90028 assessed as decrease in fungal cell growth at 0.78 to 12.5 mg/L incubated for 24 hrs by CLSI broth dilution method; assay type: functional; settings: ATCC 90028, 24 h
Method in brief: (§5)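 Yeast broth dilution in RPMI 1640 with 2% glucose, compounds in DMSO. Yeasts pre-grown on Sabouraud dextrose agar. Growth read after 35 °C, 24 h.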

Pseudomonas aeruginosa [23] = assay: Antibacterial activity against Pseudomonas aeruginosa ATCC 27853 assessed as diameter of zone inhibition measured after 18 hrs by CLSI disc diffusion method; assay type: functional, organism-based; method in brief: as §2
Klebsiella pneumoniae [24] = assay: Antibacterial activity against Klebsiella pneumoniae ATCC 13883 measured after 18 hrs by CLSI broth dilution method; assay type: functional; settings: ATCC 13883, 18 h; method in brief: as §1
Pichia kudriavzevii = assay: Antifungal activity against Candida krusei ATCC 6258 assessed as decrease in fungal cell growth at 0.78 to 12.5 mg/L incubated for 24 hrs by CLSI broth dilution method; assay type: functional; settings: ATCC 6258, 24 h; method in brief: as §5
Acinetobacter baumannii [25] = assay: Antibacterial activity against Acinetobacter baumannii ATCC 19606 measured after 18 hrs by CLSI broth dilution method; assay type: functional; settings: ATCC 19606, 18 h; method in brief: as §1

| Compound | MIC (Burkholderia cepacia [1]) [µg/mL] | MIC (Staphylococcus aureus [2]) [µg/mL] | diameter of the inhibition zone (DIZ) (Enterococcus faecium [3]) | fold change (FC) (Proteus mirabilis) | fold change (FC) (Klebsiella pneumoniae [4]) | diameter of the inhibition zone (DIZ) (Burkholderia cepacia [5]) | diameter of the inhibition zone (DIZ) (Staphylococcus aureus [6]) [mm] | diameter of the inhibition zone (DIZ) (Enterococcus faecalis) | diameter of the inhibition zone (DIZ) (Enterobacter cloacae) | MIC [7] [µg/mL] | diameter of the inhibition zone (DIZ) (Candida albicans [8]) | diameter of the inhibition zone (DIZ) [9] [mm] | diameter of the inhibition zone (DIZ) (Saccharomyces cerevisiae) | fold change (FC) (Escherichia coli [10]) | diameter of the inhibition zone (DIZ) [11] | diameter of the inhibition zone (DIZ) (Candida tropicalis) | MIC (Enterococcus faecium [12]) [µg/mL] | MIC (Escherichia coli [13]) [µg/mL] | fold change (FC) (Pseudomonas aeruginosa [14]) | DIZ (Klebsiella pneumoniae [15]) | further results |
| --- | --- | --- | --- | --- | --- | --- | --- | --- | --- | --- | --- | --- | --- | --- | --- | --- | --- | --- | --- | --- | --- |
| C[Si]1(C)OB(O)c2ccc(C(F)(F)F)cc21 | > 400 | 50 (≈ 203 µM) | 14 mm | 2 | 16 | inactive | 20 | 12 mm | inactive | 400 (≈ 1630 µM) | 14 mm | 20 | 15 mm | 16 | 16 mm | 13 mm | 25 (≈ 102 µM) | > 400 | 8 | inactive | fold change (FC) (Acinetobacter baumannii [16]): 16; MIC (Pseudomonas aeruginosa [17]): > 400 µg/mL; MIC [18]: 400 µg/mL (≈ 1630 µM); diameter of the inhibition zone (DIZ) (Escherichia coli [19]): inactive; diameter of the inhibition zone (DIZ) (Acinetobacter baumannii [20]): 13 mm; fold change (FC) (Serratia marcescens): 2; diameter of the inhibition zone (DIZ) [21]: inactive; diameter of the inhibition zone (DIZ) (Candida parapsilosis): 12 mm; MIC (Candida albicans [22]): 50 µg/mL (≈ 203 µM); diameter of the inhibition zone (DIZ) (Pseudomonas aeruginosa [23]): inactive; MIC (Klebsiella pneumoniae [24]): > 400 µg/mL; MIC (Pichia kudriavzevii): 200 µg/mL (≈ 813 µM); MIC (Acinetobacter baumannii [25]): 400 µg/mL (≈ 1630 µM) |
| C[Si]1(C)OB(O)c2ccc(Cl)cc21 | > 400 | 50 (≈ 235 µM) | 14 mm | 4 | 32 | 11 mm | 20 | 17 mm | inactive | 100 (≈ 471 µM) | 28 mm | 33 | 47 mm | 64 | 30 mm | 15 mm | 50 (≈ 235 µM) | 400 (≈ 1880 µM) | 32 | inactive | fold change (FC) (Acinetobacter baumannii [16]): 16; MIC (Pseudomonas aeruginosa [17]): > 400 µg/mL; MIC [18]: 400 µg/mL (≈ 1880 µM); diameter of the inhibition zone (DIZ) (Escherichia coli [19]): inactive; diameter of the inhibition zone (DIZ) (Acinetobacter baumannii [20]): 13 mm; fold change (FC) (Serratia marcescens): 16; diameter of the inhibition zone (DIZ) [21]: 11 mm; diameter of the inhibition zone (DIZ) (Candida parapsilosis): 18 mm; MIC (Candida albicans [22]): 12.5 µg/mL (≈ 58.8 µM); diameter of the inhibition zone (DIZ) (Pseudomonas aeruginosa [23]): inactive; MIC (Klebsiella pneumoniae [24]): 400 µg/mL (≈ 1880 µM); MIC (Pichia kudriavzevii): 25 µg/mL (≈ 118 µM); MIC (Acinetobacter baumannii [25]): 400 µg/mL (≈ 1880 µM) |
| C[Si]1(C)OB(O)c2ccc(C=O)c(F)c21 | > 400 | 25 (≈ 112 µM) | inactive | 4 | 4 | inactive | 21 | inactive | inactive | > 400 | inactive | 27 | inactive | 16 | inactive | inactive | 200 (≈ 893 µM) | > 400 | 4 | inactive | fold change (FC) (Acinetobacter baumannii [16]): 4; MIC (Pseudomonas aeruginosa [17]): > 400 µg/mL; MIC [18]: > 400 µg/mL; diameter of the inhibition zone (DIZ) (Escherichia coli [19]): inactive; diameter of the inhibition zone (DIZ) (Acinetobacter baumannii [20]): inactive; fold change (FC) (Serratia marcescens): 16; diameter of the inhibition zone (DIZ) [21]: inactive; diameter of the inhibition zone (DIZ) (Candida parapsilosis): inactive; MIC (Candida albicans [22]): 400 µg/mL (≈ 1790 µM); diameter of the inhibition zone (DIZ) (Pseudomonas aeruginosa [23]): inactive; MIC (Klebsiella pneumoniae [24]): > 400 µg/mL; MIC (Pichia kudriavzevii): > 400 µg/mL; MIC (Acinetobacter baumannii [25]): > 400 µg/mL |
